Series [1] has as its system HEL. Briefly: Cytotoxicity against human HEL cells assessed as cell growth inhibition by cell counting method. It counts as cell-based.
In series [2] the test system is Human alphaherpesvirus 3. Briefly: Antiviral activity against thymidine kinase deficient Varicella-Zoster virus 07-1 infected in human HEL cells assessed as inhibition of virus-induced cytopathic effect. It counts as functional, cell-based. The note with it: Human alphaherpesvirus 3, 07-1, HEL. Summed up:
(§1)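 Confluent HEL fibroblast cultures were inoculated with 20 PFU of VZV in the presence of varying compound concentrations. Plaque formation was recorded once untreated infected controls reached completion.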
Background: Cytopathic effects are the visible damage that an infection or toxin causes in cultured cells.

Series [3] can be described thus: Cytotoxicity against human HEL cells assessed as alteration to cell morphology by microscopic analysis. Type of series: cell-based. Summed up:
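Minimal cytotoxic concentration is the compound concentration giving a microscopically visible alteration of HEL cell morphology, scored in the antiviral assay cultures.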

Series [4] has as its system Human immunodeficiency virus 1. Briefly: Antiviral activity against HIV1 X4LAI.04 infected in human MT4 cells assessed as decrease in viral replication by p24gag-based luminex assay. Type of series: functional, cell-based. The note with it: Human immunodeficiency virus 1, X4LAI.04, MT4. Summed up: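 10^6 MT-4 cells were infected with HIV-1 X4LAI.04 (7 ng p24) for 2 h at 37 °C, then washed with PBS and resuspended. Compounds were added and cultures were kept 3 days at 37 °C. Supernatant p24 was measured by bead-based Luminex. Inhibition was calculated as (1 − p24 treated/p24 untreated) × 100, and EC50 was derived from it.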

Series [5] deals with MT4. Kind of series: Cytotoxicity against human MT4 cells assessed as reduction in cell viability by cell counting method. It counts as cell-based. Summed up: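 MT-4 cultures, untreated or treated, were assessed with an automated cell counter using propidium iodide staining to enumerate total and dead cells.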
Series [6] has as its system Human alphaherpesvirus 3. Kind of series: Antiviral activity against Varicella-Zoster virus OKA infected in human HEL cells assessed as inhibition of virus-induced cytopathic effect. Type of series: functional, cell-based. The note with it: Human alphaherpesvirus 3, strain Oka vaccine. Summed up: as §1
Series [7] concerns Human alphaherpesvirus 1. Kind of series: Antiviral activity against Herpes simplex virus 1 KOS infected in human HEL cells assessed as inhibition of virus-induced cytopathic effect. Type of series: functional, cell-based. The conditions noted are these: Human alphaherpesvirus 1, KOS. Summed up: (§2)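 Confluent HEL fibroblast monolayers were inoculated in 96-well plates with 100 CCID50 of virus in the presence of serially varied compound concentrations. Cytopathicity was scored once untreated infected controls reached full CPE.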

Series [8] has as its system Human betaherpesvirus 5. Briefly: Antiviral activity against human cytomegalovirus AD-169 infected in human HEL cells assessed as inhibition of virus-induced cytopathic effect. The conditions noted are these: Human betaherpesvirus 5, AD-169, HEL. It counts as functional, cell-based. Summed up:
as §2

Series [9] has as its system CCRF-CEM. Briefly: Cytostatic activity human CEM cells assessed as reduction in cell viability after 72 hrs by cell counting method. It counts as cell-based. The note with it: ccrf-cem, 72 h. Summed up:
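(5–7.5) × 10^? CEM cells per well were grown with compound for 72 h at 37 °C under humidified CO2. Cells were counted in a Coulter counter.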

The test system of series [10] is Human betaherpesvirus 5. Briefly: Antiviral activity against human cytomegalovirus Davis infected in human HEL cells assessed as inhibition of virus-induced cytopathic effect. Type of series: functional, cell-based. The conditions noted are these: Human betaherpesvirus 5, Davis. Summed up: as §2
Series [11] concerns Human immunodeficiency virus 1. Kind of series: Antiviral activity against HIV1 X4LAI.04 infected in human tonsillar tissues assessed as inhibition of virus-induced cytopathic effect by p24gag-based luminex assay. Type of series: functional. The conditions noted are these: Human immunodeficiency virus 1, X4LAI.04. Summed up: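 Tonsillectomy tissue blocks of 2–3 mm³ were cultured on collagen sponge gels at the air–liquid interface, 27 blocks per donor per condition. Blocks were pretreated with compound overnight, infected with HIV-1 X4LAI.04 and cultured 12 days, with drug replenished at each medium change every 3 days. Medium p24 was measured by Luminex. Inhibition was calculated against untreated tissue, and EC50 was derived from it.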

The test system of series [12] is Human alphaherpesvirus 2. Kind of series: Antiviral activity against Herpes simplex virus 2 G infected in human HEL cells assessed as inhibition of virus-induced cytopathic effect. Type of series: functional, cell-based. The note with it: Human alphaherpesvirus 2, strain G. Summed up: as §2
For series [13], the system named is Human alphaherpesvirus 1. Briefly: Antiviral activity against ACV-resistant thymidine kinase deficient Herpes simplex virus 1 KOS infected in human HEL cells assessed as inhibition of virus-induced cytopathic effect. Type of series: functional, cell-based. The conditions noted are these: Human alphaherpesvirus 1, KOS. Summed up: as §2

In general, CC50 refers to the concentration at which the toxic effect on the cells reaches its halfway point. By EC50 is commonly meant the concentration that produces a half-maximal response. Broadly, the IC50 is the concentration that inhibits the measured activity by half. Consider `Nc1nc(O)c2ncn(CSC(CO)CO)c2n1`, for which the values for the CC50 in series [1] and in [9] were more than 100 µM and more than 500 µM, respectively. For the same compound, the EC50 was more than 50 µM in series [2]; more than 150 µM in [4]; 6.9 µM in [6]; 0.4 µM in series [7]; more than 50 µM in series [8]; 40.8 µM in [10]. The EC50 in series [11] is more than 30 µM; in series [12], 0.5 µM; in [13], 1.6 µM. In series [3], the MCC fell in the range of 50 to 100 µM. Also, in series [5], the IC50 was more than 150 µM.
Take `C[C@H](NP(=O)(OCC(CO)CCn1cnc2c(=O)[nH]c(N)nc21)Oc1ccccc1)C(=O)OCc1ccccc1` (some centres undefined): the CC50 in series [1] was more than 100 µM; in series [9] it was more than 250 µM. In addition, the EC50 in [2] is 45 µM; in series [4] it was 10 µM; in series [6], 2.6 µM; in [7] it was 8 µM; in series [8] it was more than 50 µM; in series [10], more than 50 µM. The EC50 is more than 20 µM in series [11], 16 µM in series [12] and not below 100 µM in [13]. Also, the MCC in series [3] was in the range of 50 to 100 µM. For the same compound, the IC50 in series [5] is more than 150 µM.
Regarding `Nc1nc(Cl)c2ncn(CCC(CO)CO)c2n1`, the CC50 in series [1] was more than 100 µM; in series [9] it was 400 µM. Besides, the EC50 in series [2] was more than 50 µM; in [4] it was more than 150 µM; in [6], more than 50 µM; in series [7] it was more than 100 µM; in series [8], more than 50 µM; in series [10] it was more than 50 µM. The EC50 was more than 60 µM in [11], more than 100 µM in series [12] and more than 100 µM in [13]. The MCC in series [3] lay within 50 to 100 µM. The IC50 in series [5] was more than 150 µM.
For the compound `C[C@H](NP(=O)(OCC(CO)OCn1cnc2c(=O)[nH]c(N)nc21)Oc1cccc2ccccc12)C(=O)OCc1ccccc1` (some centres undefined), the concentration giving a half-maximal response (EC50) is 28.2 µM in series [2]; 8 µM in series [4]; 9.5 µM in series [6]; 0.4 µM in [7]; 9.5 µM in series [8]; 6.5 µM in [10]. Also, the EC50 in series [11] is 11 µM; in series [12], 0.5 µM; in series [13], 3 µM. Further, the MCC in [3] is more than 100 µM. Moreover, the IC50 in [5] was 100 µM.
On to `CC(=O)OCC(CO)OCn1cnc2c(Cl)nc(N)nc21` (centres undefined), for which the values for the EC50 in series [4] and in series [11] were more than 150 µM and more than 10 µM, respectively. The IC50 in series [5] is more than 150 µM. In series [9], the CC50 is not below 250 µM.
On to `C[C@H](NP(=O)(OCC(COP(=O)(N[C@@H](C)C(=O)OCc1ccccc1)Oc1ccccc1)SCn1cnc2c(=O)[nH]c(N)nc21)Oc1ccccc1)C(=O)OCc1ccccc1` (some centres undefined), for which the CC50 in [1] was more than 100 µM; in series [9], 77 µM. For the same compound, the EC50 was more than 50 µM in series [2]; 24 µM in [4]; 23 µM in [6]; more than 100 µM in series [7]; more than 50 µM in series [8]; more than 50 µM in [10]. Moreover, the figures for the EC50 in [11], in [12] and in series [13] were more than 3 µM, more than 100 µM and more than 100 µM, respectively. In addition, the MCC in series [3] lay within 50 to 100 µM. The IC50 in series [5] turned out to be 21 µM.
For `COc1nc(N)nc2c1ncn2CCC(CO)CO`, the CC50 is more than 100 µM in series [1] and 246 µM in series [9]. The EC50 in [2] is more than 50 µM; in series [4], more than 150 µM; in [6] it was 22.8 µM; in [7] it was more than 100 µM; in [8] it was more than 50 µM; in series [10], more than 50 µM. Moreover, the EC50 in series [11] was more than 30 µM; in series [12], more than 100 µM; in [13], more than 100 µM. For the same compound, the MCC in [3] lay within 50 to 100 µM. In [5], the IC50 is more than 150 µM.
Consider `Nc1nc2c(ncn2CCC(CO)CO)c(=O)[nH]1` [PENCICLOVIR], for which the CC50 in series [1] is more than 100 µM. The EC50 was 10.2 µM in series [2]; more than 150 µM in series [4]; more than 50 µM in series [8]; more than 50 µM in [10]; 11 µM in series [11]; 4 µM in [13]. Moreover, in series [3], the MCC is more than 100 µM. In addition, in [5], the IC50 was more than 150 µM.

The values above are taken from ChEMBL document CHEMBL4017507 (J Med Chem, 2017).
